Experimental data taken from ChEMBL document CHEMBL1135915, “Structure-activity relationships in 1,4-benzodioxan-related compounds. 7. Selectivity of 4-phenylchroman analogues for alpha(1)-adrenoreceptor subtypes” (J Med Chem, 2002).
pKi: −log10 of the molar value.

Experiments:
[1] = target: T1, Alpha-1A adrenergic receptor (Rattus norvegicus, UniProt P43140); experiment: Antagonistic affinity tested against isolated Rat Prostate Alpha-1A adrenergic receptor; type: functional; conditions: read-out: pA2 (converted)
T1 sequence (P43140 whole entry): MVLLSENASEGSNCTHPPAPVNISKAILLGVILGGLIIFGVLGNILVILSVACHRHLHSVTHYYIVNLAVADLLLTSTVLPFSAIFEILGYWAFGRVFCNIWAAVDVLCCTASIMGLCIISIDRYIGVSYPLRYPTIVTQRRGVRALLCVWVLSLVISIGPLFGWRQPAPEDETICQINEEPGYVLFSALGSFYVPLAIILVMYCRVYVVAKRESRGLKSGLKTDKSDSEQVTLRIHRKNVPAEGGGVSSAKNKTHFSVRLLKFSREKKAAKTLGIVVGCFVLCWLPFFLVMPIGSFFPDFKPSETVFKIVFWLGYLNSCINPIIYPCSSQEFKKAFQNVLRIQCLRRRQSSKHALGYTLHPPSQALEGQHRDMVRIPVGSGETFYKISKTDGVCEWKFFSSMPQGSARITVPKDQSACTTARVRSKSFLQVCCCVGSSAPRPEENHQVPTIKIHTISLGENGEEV
Outline: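 Prostate strips from male Wistar rats (275-300 g), 2 g tension in modified Krebs at 37 °C, 95% O2/5% CO2, pH 7.4, primed with 1.0 µM (-)-noradrenaline. After 90 min wash, a cumulative noradrenaline curve was run, then a second after 30 min antagonist equilibration. Single antagonist concentration in the range 0.01-1 µM; pKB by van Rossum.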

[2] = target: T2, Alpha-1B adrenergic receptor (Rattus norvegicus, UniProt P15823); experiment: Antagonistic affinity tested against isolated Rat Spleen Alpha-1B adrenergic receptor; type: functional; conditions: read-out: pA2 (converted)
T2 sequence (P15823 whole entry): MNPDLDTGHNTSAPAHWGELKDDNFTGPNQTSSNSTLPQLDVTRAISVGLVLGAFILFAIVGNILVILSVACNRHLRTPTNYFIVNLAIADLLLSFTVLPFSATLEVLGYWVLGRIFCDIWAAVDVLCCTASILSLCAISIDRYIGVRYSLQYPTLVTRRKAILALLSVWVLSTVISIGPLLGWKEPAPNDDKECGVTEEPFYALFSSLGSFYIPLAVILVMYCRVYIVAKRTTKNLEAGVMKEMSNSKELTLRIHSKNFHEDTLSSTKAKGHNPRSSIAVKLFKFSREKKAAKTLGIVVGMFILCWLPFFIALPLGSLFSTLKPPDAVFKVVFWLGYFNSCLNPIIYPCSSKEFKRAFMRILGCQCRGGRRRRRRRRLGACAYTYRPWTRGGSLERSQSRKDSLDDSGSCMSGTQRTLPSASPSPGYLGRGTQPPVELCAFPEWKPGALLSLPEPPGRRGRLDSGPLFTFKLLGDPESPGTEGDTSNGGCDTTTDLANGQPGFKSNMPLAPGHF
Outline: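 Rat spleen strips, 1 g resting tension, in Krebs with 4.0 µM propranolol and 0.01 mM K2EDTA, equilibrated 2 h. Cumulative isometric (-)-phenylephrine curves at 30 min intervals; the second served as control.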

[3] = target: T3, Alpha-1D adrenergic receptor (Rattus norvegicus, UniProt P23944); experiment: Antagonistic affinity tested against isolated Rat Thoracic Aorta Alpha-1D adrenergic receptor; type: functional, tissue-based; conditions: read-out: pA2 (converted)
T3 sequence (P23944 whole entry): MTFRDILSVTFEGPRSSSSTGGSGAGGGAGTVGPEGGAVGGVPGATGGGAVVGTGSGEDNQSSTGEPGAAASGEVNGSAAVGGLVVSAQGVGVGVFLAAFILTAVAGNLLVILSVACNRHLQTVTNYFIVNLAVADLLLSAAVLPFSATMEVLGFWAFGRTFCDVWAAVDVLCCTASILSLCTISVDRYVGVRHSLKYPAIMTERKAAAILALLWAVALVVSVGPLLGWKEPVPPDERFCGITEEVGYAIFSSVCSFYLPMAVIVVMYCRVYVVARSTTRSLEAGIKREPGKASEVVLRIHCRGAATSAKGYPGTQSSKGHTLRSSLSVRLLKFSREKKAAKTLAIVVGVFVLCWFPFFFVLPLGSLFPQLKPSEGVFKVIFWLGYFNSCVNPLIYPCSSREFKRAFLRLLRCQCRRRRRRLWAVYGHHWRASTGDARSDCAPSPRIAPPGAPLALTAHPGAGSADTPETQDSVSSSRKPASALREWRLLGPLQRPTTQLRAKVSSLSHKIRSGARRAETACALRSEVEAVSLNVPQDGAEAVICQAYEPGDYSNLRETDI

[4] = target: T4, Alpha-1B adrenergic receptor (Homo sapiens, UniProt P35368); experiment: Affinity constant on CHO cells expressing Human recombinant Alpha-1B adrenergic receptor; type: cell-based
T4 sequence (P35368 whole entry): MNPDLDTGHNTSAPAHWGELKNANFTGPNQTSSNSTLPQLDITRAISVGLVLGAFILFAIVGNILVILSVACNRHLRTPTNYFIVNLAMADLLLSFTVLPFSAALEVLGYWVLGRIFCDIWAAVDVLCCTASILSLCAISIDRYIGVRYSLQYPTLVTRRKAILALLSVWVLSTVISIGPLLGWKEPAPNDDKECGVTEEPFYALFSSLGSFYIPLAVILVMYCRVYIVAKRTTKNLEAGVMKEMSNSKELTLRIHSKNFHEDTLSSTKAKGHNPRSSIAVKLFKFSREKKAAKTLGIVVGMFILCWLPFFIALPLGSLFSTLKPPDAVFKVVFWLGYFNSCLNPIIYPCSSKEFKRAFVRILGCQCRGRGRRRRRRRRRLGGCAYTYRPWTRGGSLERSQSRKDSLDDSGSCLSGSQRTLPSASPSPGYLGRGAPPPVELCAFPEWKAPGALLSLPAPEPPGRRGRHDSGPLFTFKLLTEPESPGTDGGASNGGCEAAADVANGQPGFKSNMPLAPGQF

[5] = target: T1, Alpha-1A adrenergic receptor; experiment: Antagonistic affinity tested against isolated Rat Prostatic Vas Deferens Alpha-1A adrenergic receptor; type: functional, tissue-based; conditions: read-out: pA2 (converted)
[6] = target: T5, Alpha-1A adrenergic receptor (Homo sapiens, UniProt P35348); experiment: Affinity constant on CHO cells expressing Human recombinant Alpha-1A adrenergic receptor; type: cell-based
T5 sequence (P35348 whole entry): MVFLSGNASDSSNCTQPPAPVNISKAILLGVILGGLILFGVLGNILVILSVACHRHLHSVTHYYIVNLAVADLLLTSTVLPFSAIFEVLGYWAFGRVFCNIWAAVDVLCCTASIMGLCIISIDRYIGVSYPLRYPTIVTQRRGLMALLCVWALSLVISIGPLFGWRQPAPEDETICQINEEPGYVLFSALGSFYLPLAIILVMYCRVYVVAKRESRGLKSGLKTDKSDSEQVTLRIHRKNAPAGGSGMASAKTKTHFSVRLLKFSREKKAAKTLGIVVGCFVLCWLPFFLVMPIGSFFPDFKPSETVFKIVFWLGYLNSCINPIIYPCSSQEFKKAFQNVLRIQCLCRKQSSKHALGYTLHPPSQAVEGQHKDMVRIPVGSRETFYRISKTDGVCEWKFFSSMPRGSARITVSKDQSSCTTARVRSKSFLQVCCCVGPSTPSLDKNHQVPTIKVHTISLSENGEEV

[7] = target: T6, Alpha-1D adrenergic receptor (Homo sapiens, UniProt P25100); experiment: Affinity constant on CHO cells expressing Human recombinant Alpha-1D adrenergic receptor; type: cell-based
T6 sequence (P25100 whole entry): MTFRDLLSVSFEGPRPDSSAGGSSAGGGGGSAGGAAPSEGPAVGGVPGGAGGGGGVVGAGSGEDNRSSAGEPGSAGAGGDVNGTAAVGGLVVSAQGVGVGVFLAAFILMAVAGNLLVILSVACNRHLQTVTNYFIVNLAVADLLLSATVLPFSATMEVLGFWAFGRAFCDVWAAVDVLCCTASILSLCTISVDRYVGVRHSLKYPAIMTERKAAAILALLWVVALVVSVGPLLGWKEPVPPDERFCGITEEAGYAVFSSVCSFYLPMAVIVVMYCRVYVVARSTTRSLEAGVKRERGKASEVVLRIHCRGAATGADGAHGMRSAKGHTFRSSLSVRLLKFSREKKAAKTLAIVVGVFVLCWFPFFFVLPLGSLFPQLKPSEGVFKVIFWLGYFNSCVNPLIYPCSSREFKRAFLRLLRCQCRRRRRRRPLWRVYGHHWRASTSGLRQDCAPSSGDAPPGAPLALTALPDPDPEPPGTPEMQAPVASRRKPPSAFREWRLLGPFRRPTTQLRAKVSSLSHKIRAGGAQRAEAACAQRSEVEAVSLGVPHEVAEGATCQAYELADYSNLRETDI

[8] = target: T7, 5-hydroxytryptamine receptor 1A (Homo sapiens, UniProt P08908); experiment: Affinity constant on HeLa cells expressing Human recombinant 5-hydroxytryptamine receptor 1A
T7 sequence (P08908 whole entry): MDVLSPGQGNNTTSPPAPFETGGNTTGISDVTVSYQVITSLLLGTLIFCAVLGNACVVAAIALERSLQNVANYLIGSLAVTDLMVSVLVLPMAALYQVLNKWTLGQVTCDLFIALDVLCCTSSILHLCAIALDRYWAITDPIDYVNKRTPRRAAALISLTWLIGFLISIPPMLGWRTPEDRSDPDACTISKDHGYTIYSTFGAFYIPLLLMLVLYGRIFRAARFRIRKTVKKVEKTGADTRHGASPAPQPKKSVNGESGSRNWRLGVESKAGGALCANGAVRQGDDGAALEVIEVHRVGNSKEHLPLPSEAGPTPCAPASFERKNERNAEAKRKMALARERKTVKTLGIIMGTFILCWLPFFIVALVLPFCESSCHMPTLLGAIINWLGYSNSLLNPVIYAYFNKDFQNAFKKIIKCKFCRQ

SMILES	Kb [1]	Kb [2]	Kb [3]	pKi [4]	Kb [5]	pKi [6]	pKi [7]	pKi [8]
COc1cccc(OC)c1OCCNCC1CC(c2ccccc2)c2ccccc2C1=O (stereo not drawn)	0.347 nM	26.3 nM	2 nM	8.91	0.447 nM	9.60	9.74	7.96
COc1cccc(OC)c1OCCNCC1CC(c2ccccc2)c2ccccc2S1 (stereo not drawn)	4.9 nM	155 nM	17.4 nM	8.94	6.17 nM	10.05	9.36	7.82
COc1cccc(OC)c1OCCNCC1Cc2ccccc2C(c2ccccc2)C1 (stereo not drawn)	288 nM	110 nM	91.2 nM	7.91	178 nM	9.29	7.77	8.20
COc1cccc(OC)c1OCCNCC1COc2ccccc2O1 (stereo not drawn)	0.537 nM	–	1.58 nM	–	0.309 nM	–	–	–
COc1cccc(OC)c1OCCNC[C@@H]1Oc2ccccc2O[C@H]1c1ccccc1	5.89 nM	2510 nM	32.4 nM	–	5.75 nM	–	–	–
COc1cccc(OC)c1OCCNC[C@H]1C[C@H](c2ccccc2)c2ccccc2S1	107 nM	302 nM	61.7 nM	7.56	209 nM	8.63	7.64	7.99
COc1ccccc1N1CCN(CCN2C(=O)CC3(CCCC3)CC2=O)CC1 [BMY-7378]	–	33.1 nM	–	6.15	–	–	–	9.43
COc1cccc(OC)c1OCCNC[C@@H]1C[C@H](c2ccccc2)c2ccccc2O1	1.12 nM	28.8 nM	0.275 nM	10.40	1.32 nM	10.30	10.05	8.19
COc1cccc(OC)c1OCCNCCOc1ccccc1Cc1ccccc1	33.9 nM	67.6 nM	16.6 nM	8.55	58.9 nM	9.40	8.44	7.97
